# pIC50: −log10 of the molar value. Square brackets hold non-standard residues; d marks the D form. Peptide text beside a SMILES is read from it. Aoc = NCCCCCCCC(=O)O
# Assays:
# [1] = biological target: T1, Growth hormone-releasing hormone receptor (Rattus norvegicus, UniProt Q02644); assay: Compound was tested to Inhibit [125I]-Growth hormone-releasing factor in rat adenopituitary homogenates
# T1 sequence (Q02644 whole entry): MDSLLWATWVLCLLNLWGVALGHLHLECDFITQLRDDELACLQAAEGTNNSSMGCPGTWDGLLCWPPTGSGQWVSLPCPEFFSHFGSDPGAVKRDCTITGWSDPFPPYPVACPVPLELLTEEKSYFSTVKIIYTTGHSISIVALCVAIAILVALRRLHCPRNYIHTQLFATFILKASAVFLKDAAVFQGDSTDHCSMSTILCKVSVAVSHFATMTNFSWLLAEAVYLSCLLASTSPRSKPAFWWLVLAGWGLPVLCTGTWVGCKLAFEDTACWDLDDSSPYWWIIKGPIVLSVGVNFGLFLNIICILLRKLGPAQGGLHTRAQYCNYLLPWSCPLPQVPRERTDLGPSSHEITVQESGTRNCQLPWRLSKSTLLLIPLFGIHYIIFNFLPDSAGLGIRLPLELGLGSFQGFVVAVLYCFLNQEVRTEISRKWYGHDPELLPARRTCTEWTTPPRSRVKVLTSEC
# How it was run: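 Anterior pituitaries from 2-month-old male Sprague-Dawley rats homogenized in ice-cold 50 mM Tris-HCl pH 7.4 with 5 mM MgCl2, 5 mM EDTA. Homogenate (70–75 µg protein) incubated with 35–50 pM [125I-Tyr10]hGRF(1-44)NH2 and peptide at 0–1000 nM in Tris-HCl buffer pH 7.4 with 5 mM EDTA, 5 mM MgCl2, 0.42% BSA, 60 min at 23 °C. Nonspecific binding defined with 2.4 µM rGRF(1-29)NH2. Bound fraction separated by centrifugation and gamma-counted. IC50 fitted with LIGAND. Mean ± SEM of three experiments, each in duplicate or triplicate.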
# [2] = biological target: T2, Growth hormone-releasing hormone receptor (Rattus norvegicus) (UniProt Q02644); assay: Relative affinity compared to hGRF(1-29)NH2; format: functional
# T2 sequence (whole entry): T1 sequence (Q02644 whole entry)
# How it was run: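 Radioligand competition in rat anterior pituitary homogenate using [125I-Tyr10]hGRF(1-44)NH2 at 35–50 pM and peptides at 0–1000 nM, 60 min at 23 °C. Relative affinity is the binding IC50 expressed as a percentage relative to hGRF(1-29)NH2.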
compound,measurement,setting,value
H-YADAIFTNSYRKVLGQLSARLLQDIMSR-NH2,pIC50,[1],< 6.00
CC[C@H](C)[C@H](NC(=O)[C@H](C)NC(=O)[C@H](CC(=O)O)NC(=O)[C@H](C)NC(=O)[C@@H](N)Cc1ccc(O)cc1)C(=O)N[C@@H](Cc1ccccc1)C(=O)N[C@H](C(=O)N[C@@H](CC(N)=O)C(=O)N[C@@H](CO)C(=O)N[C@@H](Cc1ccc(O)cc1)C(=O)N[C@@H](CCCNC(=N)N)C(=O)N[C@@H](CCCCN)C(=O)N[C@H](C(=O)N[C@@H](CC(C)C)C(=O)NCC(=O)N[C@@H](CCC(N)=O)C(=O)N[C@@H](CC(C)C)C(=O)N[C@@H](CO)C(=O)N[C@@H](C)C(=O)N[C@@H](CCCNC(=N)N)C(=O)N[C@@H](CCCCN)C(=O)N[C@@H](CC(C)C)C(=O)N[C@@H](CC(C)C)C(=O)N[C@@H](CCC(N)=O)C(=O)N[C@@H](CC(=O)O)C(=O)N[C@H](C(=O)N[C@@H](CCSC)C(=O)N[C@@H](CO)C(=O)N[C@@H](CCCNC(=N)N)C(N)=O)[C@@H](C)CC)C(C)C)[C@@H](C)O,pIC50,[1],8.25
H-ADAIFTSSYRRILGQLYARKLLHEIMNR-NH2,pIC50,[1],7.35
CC[C@H](C)[C@H](NC(=O)[C@H](C)NC(=O)[C@H](CC(=O)O)NC(=O)[C@H](C)NC(=O)[C@H](Cc1ccc(O)cc1)NC(=O)CCCCCN)C(=O)N[C@@H](Cc1ccccc1)C(=O)N[C@H](C(=O)N[C@@H](CC(N)=O)C(=O)N[C@@H](CO)C(=O)N[C@@H](Cc1ccc(O)cc1)C(=O)N[C@@H](CCCNC(=N)N)C(=O)N[C@@H](CCCCN)C(=O)N[C@H](C(=O)N[C@@H](CC(C)C)C(=O)NCC(=O)N[C@@H](CCC(N)=O)C(=O)N[C@@H](CC(C)C)C(=O)N[C@@H](CO)C(=O)N[C@@H](C)C(=O)N[C@@H](CCCNC(=N)N)C(=O)N[C@@H](CCCCN)C(=O)N[C@@H](CC(C)C)C(=O)N[C@@H](CC(C)C)C(=O)N[C@@H](CCC(N)=O)C(=O)N[C@@H](CC(=O)O)C(=O)N[C@H](C(=O)N[C@@H](CCSC)C(=O)N[C@@H](CO)C(=O)N[C@@H](CCCNC(=N)N)C(N)=O)[C@@H](C)CC)C(C)C)[C@@H](C)O,pIC50,[1],8.18
CC[C@H](C)[C@H](NC(=O)[C@H](C)NC(=O)[C@H](CC(=O)O)NC(=O)[C@H](C)NC(=O)[C@@H](N)Cc1ccc(O)cc1)C(=O)N[C@@H](Cc1ccccc1)C(=O)N[C@H](C(=O)N[C@@H](CC(N)=O)C(=O)N[C@@H](CO)C(=O)N[C@@H](Cc1ccc(O)cc1)C(=O)N[C@@H](CCCN=C(N)N)C(=O)N[C@@H](CCCCN)C(=O)NCCCCCCCC(=O)N[C@@H](CCC(N)=O)C(=O)N[C@@H](CC(C)C)C(=O)N[C@@H](CO)C(=O)N[C@@H](C)C(=O)N[C@@H](CCCN=C(N)N)C(=O)N[C@@H](CCCCN)C(=O)N[C@@H](CC(C)C)C(=O)N[C@@H](CC(C)C)C(=O)N[C@@H](CCC(N)=O)C(=O)N[C@@H](CC(=O)O)C(=O)N[C@H](C(=O)N[C@@H](CCSC)C(=O)N[C@@H](CO)C(=O)N[C@@H](CCCN=C(N)N)C(N)=O)[C@@H](C)CC)[C@@H](C)O (H-YADAIFTNSYRK[Aoc]QLSARKLLQDIMSR-NH2),pIC50,[1],< 6.00
H-YADAIFTNSYRKVLGQLSARKLLQIMSR-NH2 [listing 1 of 2 here],Activity,[2],33%
H-YADAIFTSYRKVLGQLSARKLLQDIMSR-NH2,pIC50,[1],7.02
H-YADAIFTNSYRKVLGQLSARKLLQIMSR-NH2 [listing 2 of 2 here],pIC50,[1],7.77
CC[C@H](C)[C@H](NC(=O)[C@H](C)NC(=O)[C@H](CC(=O)O)NC(=O)[C@H](C)NC(=O)[C@@H](N)Cc1ccc(O)cc1)C(=O)N[C@@H](Cc1ccccc1)C(=O)N[C@H](C(=O)N[C@@H](CC(N)=O)C(=O)N[C@@H](CO)C(=O)N[C@@H](Cc1ccc(O)cc1)C(=O)N[C@@H](CCCNC(=N)N)C(=O)N[C@@H](CCCCN)C(=O)N[C@H](C(=O)N[C@@H](CC(C)C)C(=O)NCC(=O)N[C@@H](CCC(N)=O)C(=O)N[C@@H](CC(C)C)C(=O)N[C@@H](CO)C(=O)NCCCCCCCC(=O)N[C@@H](CC(C)C)C(=O)N[C@@H](CC(C)C)C(=O)N[C@@H](CCC(N)=O)C(=O)N[C@@H](CC(=O)O)C(=O)N[C@H](C(=O)N[C@@H](CCSC)C(=O)N[C@@H](CO)C(=O)N[C@@H](CCCNC(=N)N)C(N)=O)[C@@H](C)CC)C(C)C)[C@@H](C)O (H-YADAIFTNSYRKVLGQLS[Aoc]LLQDIMSR-NH2),pIC50,[1],< 6.00
H-YADAIFTNSYRKVLGQLSARKLLQDISR-NH2,pIC50,[1],8.02
H-YADAIFTNSYRKVLGQLSARKLLQDIMR-NH2,pIC50,[1],8.14
H-YADAIFTNSYRKVLGQLSARKLLDIMSR-NH2,pIC50,[1],7.34
CC[C@H](C)[C@H](NC(=O)[C@H](C)NC(=O)[C@H](CC(=O)O)NC(=O)[C@H](C)NC(=O)[C@H](Cc1ccc(O)cc1)NC(C)=O)C(=O)N[C@@H](Cc1ccccc1)C(=O)N[C@H](C(=O)N[C@@H](CC(N)=O)C(=O)N[C@@H](CO)C(=O)N[C@@H](Cc1ccc(O)cc1)C(=O)N[C@@H](CCCNC(=N)N)C(=O)N[C@@H](CCCCN)C(=O)N[C@H](C(=O)N[C@@H](CC(C)C)C(=O)NCC(=O)N[C@@H](CCC(N)=O)C(=O)N[C@@H](CC(C)C)C(=O)N[C@@H](CO)C(=O)N[C@@H](C)C(=O)N[C@@H](CCCNC(=N)N)C(=O)N[C@@H](CCCCN)C(=O)N[C@@H](CC(C)C)C(=O)N[C@@H](CC(C)C)C(=O)N[C@@H](CCC(N)=O)C(=O)N[C@@H](CC(=O)O)C(=O)N[C@H](C(=O)N[C@@H](CCSC)C(=O)N[C@@H](CO)C(=O)N[C@@H](CCCNC(=N)N)C(N)=O)[C@@H](C)CC)C(C)C)[C@@H](C)O,pIC50,[1],7.75
CC[C@H](C)[C@H](NC(=O)[C@H](C)NC(=O)[C@H](CC(=O)O)NC(=O)[C@H](C)NC(=O)[C@H](Cc1ccc(O)cc1)NC(=O)CCCN)C(=O)N[C@@H](Cc1ccccc1)C(=O)N[C@H](C(=O)N[C@@H](CC(N)=O)C(=O)N[C@@H](CO)C(=O)N[C@@H](Cc1ccc(O)cc1)C(=O)N[C@@H](CCCNC(=N)N)C(=O)N[C@@H](CCCCN)C(=O)N[C@H](C(=O)N[C@@H](CC(C)C)C(=O)NCC(=O)N[C@@H](CCC(N)=O)C(=O)N[C@@H](CC(C)C)C(=O)N[C@@H](CO)C(=O)N[C@@H](C)C(=O)N[C@@H](CCCNC(=N)N)C(=O)N[C@@H](CCCCN)C(=O)N[C@@H](CC(C)C)C(=O)N[C@@H](CC(C)C)C(=O)N[C@@H](CCC(N)=O)C(=O)N[C@@H](CC(=O)O)C(=O)N[C@H](C(=O)N[C@@H](CCSC)C(=O)N[C@@H](CO)C(=O)N[C@@H](CCCNC(=N)N)C(N)=O)[C@@H](C)CC)C(C)C)[C@@H](C)O,pIC50,[1],7.86
H-YADAIFTNSYRKVLGQLSARKLLQDIR-NH2,pIC50,[1],6.92
CC[C@H](C)[C@H](NC(=O)[C@H](C)NC(=O)[C@H](CC(=O)O)NC(=O)[C@H](C)NC(=O)[C@@H](N)Cc1ccc(O)cc1)C(=O)N[C@@H](Cc1ccccc1)C(=O)N[C@H](C(=O)N[C@@H](CC(N)=O)C(=O)N[C@@H](CO)C(=O)N[C@@H](Cc1ccc(O)cc1)C(=O)N[C@@H](CCCNC(=N)N)C(=O)N[C@@H](CCCCN)C(=O)N[C@H](C(=O)N[C@@H](CC(C)C)C(=O)NCC(=O)NCCCCCCCC(=O)N[C@@H](C)C(=O)N[C@@H](CCCNC(=N)N)C(=O)N[C@@H](CCCCN)C(=O)N[C@@H](CC(C)C)C(=O)N[C@@H](CC(C)C)C(=O)N[C@@H](CCC(N)=O)C(=O)N[C@@H](CC(=O)O)C(=O)N[C@H](C(=O)N[C@@H](CCSC)C(=O)N[C@@H](CO)C(=O)N[C@@H](CCCNC(=N)N)C(N)=O)[C@@H](C)CC)C(C)C)[C@@H](C)O (H-YADAIFTNSYRKVLG[Aoc]ARKLLQDIMSR-NH2),pIC50,[1],< 6.00
H-ADAIFTNSYRKVLAQLSARKLLQDIMSR-NH2,pIC50,[1],6.42
H-YADAIFTNSYRKVLGQLSALLQDIMSR-NH2,pIC50,[1],< 6.00

# From ChEMBL document CHEMBL1126044, “Affinity of human growth hormone-releasing factor (1-29)NH2 analogues for GRF binding sites in rat adenopituitary” (J Med Chem, 1992)
